Measurements as given in ChEMBL document CHEMBL1156979, “The impact of polyether chain length on the iron clearing efficiency and physiochemical properties of desferrithiocin analogues” (J Med Chem, 2010).
The source made the active and inactive calls. No cut-off for these calls is given here.

Legend:
Rattus norvegicus [1] = assay: Iron-clearing efficiency in non-iron-overloaded and bile duct-cannulated Sprague-Dawley rat at 150 umol/kg, po after 24 hrs relative to control; assay type: functional
Rattus norvegicus [2] = assay: Iron-clearing efficiency in non-iron-overloaded and bile duct-cannulated Sprague-Dawley rat assessed as bile iron excretion at 150 umol/kg, po after 24 hrs relative to control; assay type: functional
Rattus norvegicus [3] = assay: Iron-clearing efficiency in non-iron-overloaded and bile duct-cannulated Sprague-Dawley rat assessed as urine iron excretion at 150 umol/kg, po after 24 hrs relative to control; assay type: functional
Sapajus apella [4] = assay: Iron-clearing efficiency in iron-overloaded Cebus apella at 150 umol/kg, po measured daily once for 2 days by flame absorption spectroscopy relative to control; assay type: functional
Sapajus apella [5] = assay: Iron-clearing efficiency in iron-overloaded Cebus apella assessed as feces iron excretion at 150 umol/kg, po measured daily once for 5 days by lame absorption spectroscopy relative to control; assay type: functional
Sapajus apella [6] = assay: Iron-clearing efficiency in iron-overloaded Cebus apella assessed as urine iron excretion at 150 umol/kg, po measured daily once for 5 days by lame absorption spectroscopy relative to control; assay type: functional
[7] = Octanol-water partition coefficient, log P in Tris buffer at pH 7.4 by shake flask method; assay type: physicochemical
In short: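 Octanol/water partition was measured at pH 7.4 (Tris buffer) by the shake-flask direct method. The fraction of drug in octanol is expressed as log P_app.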

[8] = Ratio of iron-clearing efficiency in iron-overloaded Cebus apella to iron-clearing efficiency in non-iron-overloaded Sprague-Dawley rat at 150 umol/kg, po; assay type: functional
[9] = Ratio of iron-clearing efficiency in iron-overloaded Cebus apella at 75 umol/kg, po to iron-clearing efficiency in non-iron-overloaded and bile duct-cannulated Sprague-Dawley rat at 300 umol/kg, po after 48 hrs; assay type: functional, organism-based
In short: (§1)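 Iron-overloaded Cebus apella (3.5–4 kg; iv iron dextran to about 500 mg Fe/kg, ≥60 days before use) dosed orally at 75 μmol/kg, by gavage as monosodium salt (1 equiv NaOH in distilled water) or in capsules. Feces and urine collected every 24 h from 4 days pre-drug to 5 days post-drug; iron by flame absorption spectroscopy. ICE = 2-day post-drug iron minus 4-day baseline average, divided by theoretical output (2:1 ligand:iron); percent. Performance ratio = mean primate ICE/rodent ICE.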

Rattus norvegicus [10] = assay: Iron-clearing efficiency in non-iron-overloaded and bile duct-cannulated Sprague-Dawley rat assessed as time required to maximum bile iron excretion at 300 umol/kg, po after 12 to 15 hrs; assay type: functional, organism-based
In short: (§2)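 Non-iron-overloaded male Sprague-Dawley rats (400–450 g), bile duct-cannulated, given a single oral dose of 300 μmol/kg, either by gavage as monosodium salt or in capsules. Bile was collected at 3 h intervals for up to 48 h and urine every 24 h. Iron was measured by flame absorption spectroscopy. ICE = 24-h iron excretion of treated rats minus controls, divided by theoretical output (2:1 ligand:iron); percent. Mean ± SEM; one-tailed t-test.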

Rattus norvegicus [11] = assay: Iron-clearing efficiency in non-iron-overloaded and bile duct-cannulated Sprague-Dawley rat assessed as bile iron excretion at 300 umol/kg, po up to 48 hrs; assay type: functional, organism-based; in short: as §2
Sapajus apella [12] = assay: Iron-clearing efficiency in iron-overloaded Cebus apella assessed as reduction of liver iron stores at 384 umol/kg, po qd for 28 days; assay type: functional, organism-based
Rattus norvegicus [13] = assay: Iron-clearing efficiency in non-iron-overloaded and bile duct-cannulated Sprague-Dawley rat assessed as reduction of pancreatic iron content at 384 umol/kg, po qd for 10 days administered as monosodium salt; assay type: functional, organism-based
In short: (§3)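 Male Sprague-Dawley rats (300–350 g) were fasted overnight and dosed orally once daily for 10 d. Dosing was 384 μmol/kg/d in gelatin capsules (n = 5) or by gavage as monosodium salt (n = 10), or 192 (n = 6) or 384 μmol/kg/d (n = 5) in capsules. Rats were fed ~3 h post-dose. Age-matched untreated controls (n = 12). Kidney, liver, heart and pancreas were taken on day 11, wet-ashed (120 °C, then H2O2), and iron was measured by flame absorption spectroscopy.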

Rattus norvegicus [14] = assay: Iron-clearing efficiency in non-iron-overloaded and bile duct-cannulated Sprague-Dawley rat assessed as reduction of pancreatic iron content at 384 umol/kg, po qd for 10 days administered as gelatin capsules; assay type: functional, organism-based; in short: as §3
Rattus norvegicus [15] = assay: Iron-clearing efficiency in non-iron-overloaded and bile duct-cannulated Sprague-Dawley rat assessed as reduction of liver iron stores at 384 umol/kg, po qd for 10 days
Rattus norvegicus [16] = assay: Iron-clearing efficiency in non-iron-overloaded and bile duct-cannulated Sprague-Dawley rat assessed as reduction of pancreatic iron content at 192 umol/kg, po qd for 10 days relative to control; assay type: functional, organism-based; in short: as §3
Rattus norvegicus [17] = assay: Iron-clearing efficiency in non-iron-overloaded and bile duct-cannulated Sprague-Dawley rat assessed as reduction of cardiac iron content at 192 umol/kg, po qd for 10 days relative to control; assay type: functional, organism-based; conditions: Heart; in short: as §3
Rattus norvegicus [18] = assay: Iron-clearing efficiency in non-iron-overloaded and bile duct-cannulated Sprague-Dawley rat assessed as reduction of liver iron content at 192 umol/kg, po qd for 10 days relative to control; assay type: functional; parameters: scale not given: the % may be the effect or the level left; in short: as §3
Rattus norvegicus [19] = assay: Iron-clearing efficiency in non-iron-overloaded and bile duct-cannulated Sprague-Dawley rat assessed as reduction of renal iron content at 192 umol/kg, po qd for 10 days relative to control; assay type: functional; parameters: scale not given: the % may be the effect or the level left; in short: as §3
Rattus norvegicus [20] = assay: Iron-clearing efficiency in non-iron-overloaded and bile duct-cannulated Sprague-Dawley rat at 300 umol/kg, po after 48 hrs relative to control; assay type: functional; in short: as §2
Rattus norvegicus [21] = assay: Iron-clearing efficiency in non-iron-overloaded and bile duct-cannulated Sprague-Dawley rat assessed as urine iron excretion at 300 umol/kg, po after 48 hrs relative to control; assay type: functional
Sapajus apella [22] = assay: Iron-clearing efficiency in iron-overloaded Cebus apella at 75 umol/kg, po measured daily once for 2 days by flame absorption spectroscopy relative to control; assay type: functional; in short: as §1
Sapajus apella [23] = assay: Iron-clearing efficiency in iron-overloaded Cebus apella assessed as feces iron excretion at 75 umol/kg, po measured daily once for 5 days by lame absorption spectroscopy relative to control; assay type: functional
Sapajus apella [24] = assay: Iron-clearing efficiency in iron-overloaded Cebus apella assessed as urine iron excretion at 75 umol/kg, po measured daily once for 5 days by lame absorption spectroscopy relative to control; assay type: functional
Rattus norvegicus [25] = assay: Renal toxicity in Sprague-Dawley rat at 384 umol/kg, po qd for 10 days; assay type: organism-based; conditions: in vivo, 240 h
In short: (§4)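 Male Sprague-Dawley rats (300–350 g), fasted overnight, were dosed orally once daily for 10 d. Dosing was 384 μmol/kg/d (capsules or by gavage as monosodium salt) or 192 μmol/kg/d (capsules). Age-matched untreated controls. Rats were euthanized 24 h after the last dose (day 11), and extensive tissues were examined histopathologically.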

Rattus norvegicus [26] = assay: Toxicity in Sprague-Dawley rat assessed as mild to moderate vacuolar degeneration of proximal tubular epithelial cells at 384 umol/kg, po qd for 10 days; assay type: organism-based, Epithelial cell; conditions: in vivo, 240 h; in short: as §4
Rattus norvegicus [27] = assay: Toxicity in Sprague-Dawley rat assessed as histopathological examination at 192 umol/kg, po qd for 10 days; assay type: organism-based; conditions: in vivo, 240 h; in short: as §4
Rattus norvegicus [28] = assay: Iron-clearing efficiency in non-iron-overloaded and bile duct-cannulated Sprague-Dawley rat assessed as reduction of renal iron content at 384 umol/kg, po qd for 10 days relative to control; assay type: functional; parameters: scale not given: the % may be the effect or the level left; in short: as §3
Rattus norvegicus [29] = assay: Iron-clearing efficiency in non-iron-overloaded and bile duct-cannulated Sprague-Dawley rat assessed as reduction of liver iron content at 384 umol/kg, po qd for 10 days relative to control; assay type: functional; parameters: scale not given: the % may be the effect or the level left; in short: as §3
Rattus norvegicus [30] = assay: Iron-clearing efficiency in non-iron-overloaded and bile duct-cannulated Sprague-Dawley rat assessed as reduction of pancreatic iron content at 384 umol/kg, po qd for 10 days relative to control; assay type: functional, organism-based; in short: as §3
Rattus norvegicus [31] = assay: Iron-clearing efficiency in non-iron-overloaded and bile duct-cannulated Sprague-Dawley rat assessed as reduction of cardiac iron content at 384 umol/kg, po qd for 10 days relative to control; assay type: functional, organism-based; conditions: Heart; in short: as §3
Rattus norvegicus [32] = assay: Iron-clearing efficiency in non-iron-overloaded and bile duct-cannulated Sprague-Dawley rat at 300 umol/kg, po after 24 hrs relative to control; assay type: functional; in short: as §2
Rattus norvegicus [33] = assay: Iron-clearing efficiency in non-iron-overloaded and bile duct-cannulated Sprague-Dawley rat assessed as bile iron excretion at 300 umol/kg, po after 24 hrs relative to control; assay type: functional; in short: as §2
Rattus norvegicus [34] = assay: Iron-clearing efficiency in non-iron-overloaded and bile duct-cannulated Sprague-Dawley rat assessed as urine iron excretion at 300 umol/kg, po after 24 hrs relative to control; assay type: functional
[35] = Ratio of iron-clearing efficiency in iron-overloaded Cebus apella at 75 umol/kg, po to iron-clearing efficiency in non-iron-overloaded and bile duct-cannulated Sprague-Dawley rat at 300 umol/kg, po; assay type: functional, organism-based; in short: as §1
Rattus norvegicus [36] = assay: Iron-clearing efficiency in non-iron-overloaded and bile duct-cannulated Sprague-Dawley rat assessed as time required to maximum bile iron excretion at 300 umol/kg, po; assay type: functional; in short: as §2
Rattus norvegicus [37] = assay: Iron-clearing efficiency in non-iron-overloaded and bile duct-cannulated Sprague-Dawley rat assessed as bile iron excretion at 300 umol/kg, po up to 24 hrs; assay type: functional, organism-based; in short: as §2

Compound: C[C@]1(C(=O)O)CSC(c2ncccc2O)=N1 [DESFERRITHIOCIN]
- Activity (Rattus norvegicus [1]): 5.5%
- Activity (Rattus norvegicus [2]): 93%
- Activity (Rattus norvegicus [3]): 7%
- Activity (Sapajus apella [4]): 16.1%
- Activity (Sapajus apella [5]): 78%
- Activity (Sapajus apella [6]): 22%
- logD [7]: -1.77
- Ratio [8]: 2.9

Compound: COCCOCCOc1ccc(C2=N[C@@](C)(C(=O)O)CS2)c(O)c1
- Ratio [9]: 1
- Activity (Rattus norvegicus [10]): inactive
- Activity (Rattus norvegicus [11]): Active
- Activity (Sapajus apella [12]): Active
- Activity (Rattus norvegicus [13]): Active
- Activity (Rattus norvegicus [14]): inactive
- Activity (Rattus norvegicus [15]): Active

Compound: CCOC(=O)[C@@]1(C)CSC(c2ccc(OCCOCCOC)cc2O)=N1
- Activity (Rattus norvegicus [16]): inactive
- Activity (Rattus norvegicus [17]): inactive
- Activity (Rattus norvegicus [18]): 27%
- Activity (Rattus norvegicus [19]): 12.6%
- Activity (Rattus norvegicus [20]): 25.9%
- Activity (Rattus norvegicus [21]): 1%
- Activity (Sapajus apella [22]): 8.8%
- Activity (Sapajus apella [23]): 98%
- Activity (Sapajus apella [24]): 2%
- logD [7]: 3
- Ratio [9]: 0.3
- Activity (Rattus norvegicus [10]): inactive
- Activity (Rattus norvegicus [11]): Active
- Activity (Rattus norvegicus [25]): Toxic
- Activity (Rattus norvegicus [26]): Toxic
- Activity (Rattus norvegicus [27]): Non-toxic
- Activity (Rattus norvegicus [28]): 32.1%
- Activity (Rattus norvegicus [29]): 59.1%
- Activity (Rattus norvegicus [30]): inactive
- Activity (Rattus norvegicus [31]): inactive

Compound: COCCOCCOCCOCCOc1ccc(C2=N[C@@](C)(C(=O)[O-])CS2)c(O)c1.[Na+]
- Activity (Rattus norvegicus [32]): 12%
- Activity (Rattus norvegicus [33]): 99%
- Activity (Rattus norvegicus [34]): 1%
- Activity (Sapajus apella [22]): 9.8%
- Activity (Sapajus apella [23]): 52%
- Activity (Sapajus apella [24]): 48%
- Ratio [35]: 0.8
- Time (Rattus norvegicus [36]): 6 h
- Activity (Rattus norvegicus [37]): Active
